Laboratory results: ChEMBL document CHEMBL4007509, “Structural Optimizations of Thieno[3,2-b]pyrrole Derivatives for the Development of Metabolically Stable Inhibitors of Chikungunya Virus” (J Med Chem, 2017)
The source made the active and inactive calls. No cut-off for these calls is given here.

Experiments:
Chikungunya virus [1] = experiment: Antiviral activity against wild type Chikungunya virus IMT infected in HEK293T cells assessed as reduction in virus infection after 24 hrs by FITC immunofluorescence-based single cell quantification high content screening assay; assay type: functional; conditions: HEK-293T
[2] = Cytotoxicity against HEK293T cells assessed as reduction in cell viability after 24 hrs by CellTiter-Glo luminescent assay; assay type: cell-based, HEK-293T; conditions: human
Method in brief: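 HEK 293T cell viability was measured by CellTiter-Glo luminescence after 24 h exposure to serial dilutions. Data were normalized to untreated cells (100%) and reagent background (0%). CC50, the concentration reducing viability by 50%, came from a five-parameter asymmetric fit.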

Chikungunya virus [3] = experiment: Antiviral activity against full length Gaussia princeps Gluc-tagged Chikungunya virus IMT infected in HEK293T cells assessed as reduction in virus infection after 24 hrs by Gaussia luciferase reporter gene assay; assay type: functional, cell-based; conditions: HEK-293T
[4] = Selectivity index, ratio of CC50 for HEK293T cells to EC50 for full length Gaussia princeps Gluc-tagged Chikungunya virus IMT; assay type: toxicity; conditions: human, read-out: Ratio CC50/EC50
[5] = Half life in human liver microsomes; assay type: ADME, microsome
Method in brief: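 Compounds were incubated with human liver microsomes. Half-life = ln(2)/slope, where the slope is ln(% detected) plotted against time, using the mean of at least 3 independent experiments.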

Liver = experiment: Intrinsic clearance in human liver microsomes; assay type: ADME, microsome
Method in brief: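 Intrinsic clearance was measured in human liver microsome incubation and expressed in μL min−1 mg−1 microsomal protein.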

[6] = Terminal half life in C57BL/6 mouse at 3 mg/kg, iv; assay type: ADME, organism-based; conditions: in vivo, read-out: beta t1/2 (converted)
Method in brief: (§1)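 Male C57BL/6 mice received a single 3 mg/kg iv or 10 mg/kg po dose of a solution in 5% DMSO, 70% PEG400 and 25% water. Results are terminal half-life (h), plasma clearance (mL min−1 kg−1), Vss (L/kg), Tmax (h), Cmax (ng/mL) and oral bioavailability. Values are mean ± SD of three mice.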

[7] = Terminal half life in C57BL/6 mouse at 10 mg/kg, po; assay type: ADME, organism-based; conditions: in vivo, read-out: beta t1/2 (converted); method in brief: as §1
[8] = Plasma clearance in C57BL/6 mouse at 3 mg/kg, iv; assay type: ADME, organism-based; method in brief: as §1
[9] = Volume of distribution in steady state in C57BL/6 mouse at 3 mg/kg, iv; assay type: ADME, organism-based; conditions: in vivo, read-out: Vdss; method in brief: as §1
[10] = Tmax in C57BL/6 mouse at 10 mg/kg, po; assay type: ADME, organism-based; conditions: in vivo; method in brief: as §1
[11] = Cmax in C57BL/6 mouse at 10 mg/kg, po; assay type: ADME, organism-based; set-up: dose 10 mg/kg, route oral; conditions: in vivo; method in brief: as §1
[12] = Oral bioavailability in C57BL/6 mouse at 10 mg/kg; assay type: ADME, organism-based; conditions: in vivo; method in brief: as §1
[13] = Plasma concentration in C57BL/6 mouse at 3 mg/kg, iv administered as single dose measured within 1 hr post dose by HPLC-MS/MS analysis; assay type: ADME, organism-based
Method in brief: (§2)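 Male C57BL/6 mice received a single 3 mg/kg iv or 10 mg/kg po dose in 5% DMSO/70% PEG400/25% water. Plasma was sampled at set times over 24 h and analysed by HPLC-MS/MS, with a quantification limit of 0.5 ng/mL. Values are mean ± SD of three mice.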

Chikungunya virus [14] = experiment: Antiviral activity against Chikungunya virus IMT infected in HEK 293T cells assessed as reduction in viral load measured up to 24 hrs by qRT-PCR analysis; assay type: functional, cell-based
[15] = Plasma concentration in C57BL/6 mouse at 10 mg/kg, po administered as single dose measured at 24 hrs by HPLC-MS/MS analysis; assay type: ADME, organism-based; method in brief: as §2
Chikungunya virus [16] = experiment: Antiviral activity against Chikungunya virus IMT infected in HEK 293T cells assessed as reduction in viral load at 5 uM measured up to 24 hrs by qRT-PCR analysis relative to control; assay type: functional
Chikungunya virus [17] = experiment: Antiviral activity against Chikungunya virus IMT infected in HEK 293T cells assessed as reduction in viral load at 10 uM measured up to 24 hrs by qRT-PCR analysis relative to control; assay type: functional
Chikungunya virus [18] = experiment: Antiviral activity against Chikungunya virus IMT infected in HEK 293T cells assessed as reduction in viral load at 25 uM measured up to 24 hrs by qRT-PCR analysis relative to control; assay type: functional
[19] = Plasma concentration in C57BL/6 mouse at 10 mg/kg, po administered as single dose measured within 1 hr post dose by HPLC-MS/MS analysis; assay type: ADME, organism-based; method in brief: as §2
[20] = Plasma concentration in C57BL/6 mouse at 3 mg/kg, iv administered as single dose measured at 24 hrs by HPLC-MS/MS analysis; assay type: ADME, organism-based; method in brief: as §2
Chikungunya virus [21] = experiment: Antiviral activity against Chikungunya virus IMT infected in HEK 293T cells assessed as reduction in viral load measured up to 24 hrs by qRT-PCR analysis relative to control; assay type: functional, cell-based
Chikungunya virus [22] = experiment: Antiviral activity against full length gluc-tagged Chikungunya virus 2008 Singapore SGP11 infected in HEK293T cells assessed as reduction in virus infection after 24 hrs by gaussia luciferase reporter gene assay; assay type: functional, cell-based; conditions: 2008 Singapore SGP11, HEK-293T
Chikungunya virus [23] = experiment: Antiviral activity against full length gluc-tagged Chikungunya virus 2013 Caribbean CNR20235 infected in HEK293T cells assessed as reduction in virus infection after 24 hrs by gaussia luciferase reporter gene assay; assay type: functional, cell-based; conditions: 2013 Caribbean CNR20235, HEK-293T
Onyong-nyong virus = experiment: Antiviral activity against O'nyong-nyong virus Chad infected in HEK293T cells assessed as reduction in virus infection after 24 hrs by FITC-based assay; assay type: functional, cell-based; conditions: HEK-293T
Method in brief: (§3)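 This was a pan-alphavirus panel against ONNV and SINV, read by immunofluorescence-based high content screen. Serial dilutions were normalized to untreated infection (100%) and noninfected cells (0%). The EC50, the concentration inhibiting 50% infectivity, came from a five-parameter asymmetric dose-response fit.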

Sindbis virus = experiment: Antiviral activity against Sindbis virus infected in HEK293T cells assessed as reduction in virus infection after 24 hrs by FITC-based assay; assay type: functional, cell-based; conditions: HEK-293T; method in brief: as §3
Chikungunya virus [24] = experiment: Antiviral activity against full length gluc-tagged Chikungunya virus IMT infected in human BJ cells assessed as reduction in virus infection after 24 hrs by gaussia luciferase reporter gene assay; assay type: functional, cell-based
[25] = Cytotoxicity against human BJ cells assessed as reduction in cell viability after 24 hrs by CellTiter-Glo luminescent assay; assay type: cell-based
Method in brief: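 BJ human fibroblast viability was measured by CellTiter-Glo luminescence after 24 h exposure to serial dilutions. Data were normalized to untreated cells (100%) and reagent background (0%). CC50 came from a five-parameter asymmetric fit.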

[26] = Selectivity index, ratio of CC50 for human BJ cells to EC50 for full length Gaussia princeps Gluc-tagged Chikungunya virus IMT; assay type: toxicity; conditions: read-out: Ratio CC50/EC50
Chikungunya virus [27] = experiment: (§4) Antiviral activity against wild type Chikungunya virus IMT infected in HEK293T cells administered 2 to 4 hrs prior to infection measured after 24 hrs post infection by FITC immunofluorescence-based single cell quantification high content screening assay; assay type: functional; conditions: HEK-293T
Chikungunya virus [28] = experiment: Antiviral activity against wild type Chikungunya virus IMT infected in HEK293T cells administered 2 to 12 hrs post infection measured after 24 hrs post infection by FITC immunofluorescence-based single cell quantification high content screening assay; assay type: functional
Chikungunya virus [29] = experiment: Antiviral activity against wild type Chikungunya virus IMT infected in HEK293T cells at 5 uM administered 2 to 12 hrs post infection measured after 24 hrs post infection by alpha virus detection based FITC immunofluorescence-based single cell quantification high content screening assay; assay type: functional
Chikungunya virus [30] = experiment: as §4, with “to infection followed by cels incubation in absence of compound from 0 hrs post infection onwards measured after 24 hrs by measured after” for “to infection measured after”; assay type: functional; conditions: HEK-293T
Chikungunya virus [31] = experiment: Antiviral activity against wild type Chikungunya virus IMT infected in HEK293T cells at 5 uM administered 2 to 4 hrs prior to infection followed by cels incubation in absence of compound from 0 hrs post infection onwards measured after 24 hrs by measured after 24 hrs post infection by FITC immunofluorescence-based single cell quantification high content screening assay; assay type: functional
Chikungunya virus [32] = experiment: Antiviral activity against wild type Chikungunya virus IMT infected in HEK293T cells administered during virus adsorption stage (0 hrs post infection) measured after 24 hrs post infection by FITC immunofluorescence-based single cell quantification high content screening assay; assay type: functional

Structure (SMILES)	EC50 (Chikungunya virus [1]) [µM]	CC50 at 24 h [2] [µM]	EC50 (Chikungunya virus [3]) [µM]	selectivity ratio [4]	half-life [5] [min]	CLH (Liver) [µL/min]	half-life [6] [min]	half-life [7] [min]	clearance [8] [mL/min/kg]	Vd [9] [L/kg]	Tmax [10] [min]	Cmax [11] [ng/mL]	bioavailability [12] [%]	concentration at 1 h [13] [µM]	inhibition (Chikungunya virus [14])	concentration at 24 h [15] [ng/mL]	fold change (FC) (Chikungunya virus [16])	concentration at 1 h [19] [µM]	concentration at 24 h [20] [ng/mL]	Activity (Chikungunya virus [21])	other results
CCCNC(=O)[C@@H]1C[C@H]2CCC[C@@H](C1)[C@@H]2NC(=O)c1cc2sc(Br)nc2n1Cc1ccc(OC)cc1	12.6	> 100	7.23	> 14	52	26.7	65.4	83.4	5.68	0.337	20	6700	39.1	17	Dose-dependent effect	< 0.5	<=5	17	< 0.5	Dose-dependent effect	fold change (FC) (Chikungunya virus [17]): <=5; fold change (FC) (Chikungunya virus [18]): <=5
CCCNC(=O)C1CCN(C(=O)c2cc3sc(-c4ccccc4)cc3n2Cc2ccc(OC)cc2)CC1	4.03	> 100	3.3	> 20	44.2	31.4	124	142	18.6	2.45	40	720	22	2	Dose-dependent effect	< 0.5	>50	2	< 0.5	Dose-dependent effect	EC50 (Chikungunya virus [22]): 2.26 µM; EC50 (Chikungunya virus [23]): 2.18 µM; EC50 (Onyong-nyong virus): 3.24 µM; EC50 (Sindbis virus): 1.65 µM; EC50 (Chikungunya virus [24]): 5.07 µM; CC50 at 24 h [25]: > 100 µM; selectivity ratio [26]: > 20; EC50 (Chikungunya virus [27]): 2.5 µM; Activity (Chikungunya virus [28]): Active; Activity (Chikungunya virus [29]): inactive; EC50 (Chikungunya virus [30]): 14 to 15 µM; Activity (Chikungunya virus [31]): inactive; Activity (Chikungunya virus [32]): Active
